Results from ChEMBL document CHEMBL4000211, “Discovery of novel polycyclic spiro-fused carbocyclicoxindole-based anticancer agents” (Eur J Med Chem, 2017).

How the values were obtained:
NCI-H1299 = experiment: Antiproliferative activity against human NCI-H1299 cells after 48 hrs by MTT assay; assay type: functional, cell-based; details: NCI-H1299, 48 h
How it was run: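 Cells seeded at 3×10³/well and grown 24 h, then exposed 48 h to six final concentrations, twofold steps down from 30. MTT (5 mg/mL) was added for 2–4 h at 37 °C. Supernatant was removed, formazan dissolved in DMSO, and OD read at 570 nm. Results are given as IC50, or as percent inhibition where IC50 exceeds the top concentration. At least three runs.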

HCT-116 [1] = experiment: Cell cycle arrest in human HCT116 cells assessed as accumulation at G2 phase at 7.5 uM after 24 hrs by propidium iodide staining-based flow cytometric method (reference value: 26.10%); assay type: functional
HCT-116 [2] = experiment: Cell cycle arrest in human HCT116 cells assessed as accumulation at S phase at 10 uM after 24 hrs by propidium iodide staining-based flow cytometric method (reference value: 36.43%); assay type: functional
HCT-116 [3] = experiment: Cell cycle arrest in human HCT116 cells assessed as accumulation at S phase at 10 uM after 48 hrs by propidium iodide staining-based flow cytometric method (reference value: 34.83%); assay type: functional
HCT-116 [4] = experiment: Induction of apoptosis in human HCT116 cells assessed as viable cells at 7.5 uM after 24 hrs by annexin V-FITC/propidium iodide staining-based flow cytometric method (reference value: 93.48%); assay type: functional; details: HCT-116, 24 h, read-out: Activity
How it was run: (§1)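 HCT116 cells seeded at 1×10⁶ cells/mL in 6-well plates for 24 h, then exposed to 0, 7.5, 10 or 12.5 μM for a further 24 h or 48 h. Cells washed twice in PBS, then stained with Annexin V-FITC plus PI (100 μg/mL stock) in binding buffer (10 mM HEPES, pH 7.4, 2.5 mM CaCl₂) for 30 min at room temperature in the dark. Early and late apoptotic fractions gated by flow cytometry.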

HCT-116 [5] = experiment: Induction of apoptosis in human HCT116 cells assessed as late apoptotic cells at 7.5 uM after 48 hrs by annexin V-FITC/propidium iodide staining-based flow cytometric method (reference value: 1.06%); assay type: functional
HCT-116 [6] = experiment: Induction of apoptosis in human HCT116 cells assessed as early apoptotic cells at 12.5 uM after 48 hrs by annexin V-FITC/propidium iodide staining-based flow cytometric method (reference value: 1.6%); assay type: functional
HCT-116 [7] = experiment: Induction of apoptosis in human HCT116 cells assessed as viable cells at 12.5 uM after 48 hrs by annexin V-FITC/propidium iodide staining-based flow cytometric method (reference value: 95.05%); assay type: functional; details: HCT-116, 48 h, read-out: Activity; how it was run: as §1

Q: With `C[C@@H]1Oc2ccc3ccccc3c2[C@@H]2[C@@H]1C=C(C=O)[C@@H](C)[C@]21C(=O)Nc2ccccc21` as the compound, how does the IC50 (NCI-H1299) read?
A: The IC50 was > 30 µM.

Q: What about the Activity (HCT-116 [1]) of the same compound?
A: Its Activity is 28.5%.

Q: What about the Activity (HCT-116 [2]) of the same compound?
A: Its Activity is 7.13%.

Q: And the Activity (HCT-116 [3])?
A: Its Activity is 18.5%.

Q: What about the viability at 7.5 µM (HCT-116 [4]) of the same compound?
A: The viability at 7.5 µM was 89.9%.

Q: And the Activity (HCT-116 [5])?
A: Its Activity is 2.09%.

Q: And the Activity (HCT-116 [6])?
A: The Activity was 47.17%.

Q: And the viability at 12.5 µM (HCT-116 [7])?
A: Its viability at 12.5 µM is 28.6%.
